45 compounds from ChEMBL document CHEMBL1152682, “Structural optimization of a CXCR2-directed antagonist that indirectly inhibits gamma-secretase and reduces Abeta” (Bioorg Med Chem, 2009) can be followed below.

The nature of assay [1]: Antagonist activity at CXCR2 expressed in 7w CHO cells co-expressing human recombinant APP 751 assessed as inhibition of gamma-secretase-mediated amyloid beta40 production at 100 uM.
Assay [2] can be described thus: Antagonist activity at CXCR2 expressed in 7w CHO cells co-expressing human recombinant APP 751 assessed as inhibition of gamma-secretase-mediated amyloid beta40 production.
A short description of assay [3]: Antagonist activity at CXCR2 expressed in 7w CHO cells assessed as inhibition of GROalpha-mediated intracellular calcium mobilization by […] fluorescence assay. It counts as functional, cell-based. In a few lines:
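Adherent 7w cells (CHO stably expressing human APP751), grown to ~100% confluency in 96-well plates, loaded with […] dye for 1 h at 37 °C. Compounds were added from DMSO stocks in 1X HBSS (1% DMSO final) at ≥9 concentrations (10–100,000 nM), n = 8 each. GROα (33 nM final) followed 15 s later. Peak calcium was read at Ex/Em 494/516, and data were fitted to a 4-parameter sigmoid; three experiments.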
Background: Calcium flux is commonly read through the fluorescence of an indicator in the cells.

Assay [4] in a line: Antagonist activity at CXCR2 expressed in 7w CHO cells co-expressing human recombinant APP 751 assessed as inhibition of gamma-secretase-mediated amyloid beta42 production. It counts as functional, cell-based.

On to `O=C(Nc1ccccc1O)Nc1ccccc1Br`, for which the concentration for half-maximal inhibition (IC50) (commonly the concentration needed to halve the response being measured) in assay [1] is “Not Active”.
Take `O=C(Nc1ccc([N+](=O)[O-])cc1O)Nc1ccccc1Br`: the IC50 in assay [2] came out at 0.5 µM.
Still for that read-out and setting: the figure for `O=C(Nc1ccccc1)Nc1ccc([N+](=O)[O-])cc1O` is 12 µM.
Regarding `O=C(Nc1ccccc1)Nc1ccccc1Br`, the 50% inhibitory concentration (IC50) result in assay [1] was “Not Active”.
For the compound `O=C(Nc1ccc([N+](=O)[O-])cc1O)Nc1cc(F)c(F)cc1F`, the IC50 in assay [2] was determined as 10 µM.
Still for that read-out and setting: as for `CCCc1ccc(NC(=O)Nc2ccc([N+](=O)[O-])cc2O)cc1`, the figure is 4 µM.
With `O=C(Nc1ccc([N+](=O)[O-])cc1O)Nc1ccc(F)cc1F`, the IC50 in assay [2] was found to be 15 µM.
Regarding `O=C(Nc1ccc([N+](=O)[O-])cc1O)Nc1c(F)cc(F)cc1F`, the IC50 in assay [2] worked out at 15 µM.
On the same count and under the same terms, the figure for `Cc1ccc(NC(=O)Nc2ccc([N+](=O)[O-])cc2O)c(C)c1` is 3 µM.
Take `CC(C)c1ccccc1NC(=O)Nc1ccc([N+](=O)[O-])cc1O`: the IC50 entry was “Active” in assay [3] and 0.3 µM in assay [2].
`CC(C)(C)c1ccccc1NC(=O)Nc1ccc([N+](=O)[O-])cc1O`: in assay [2], the half-maximal inhibitory concentration (IC50) was determined as 15 µM.
Same read-out and setting: as for `O=C(Nc1cc(F)c(F)c(F)c1)Nc1ccc([N+](=O)[O-])cc1O`, the figure is 8 µM.
Regarding `COc1cc([N+](=O)[O-])ccc1NC(=O)Nc1ccccc1Cl`, in assay [1], the IC50 entry was “Not Active”.
Take `O=C(Nc1ccc(F)c(F)c1)Nc1ccc([N+](=O)[O-])cc1O`: in assay [2], the IC50 turned out to be 8 µM.
Regarding `O=C(Nc1ccc([N+](=O)[O-])cc1O)Nc1ccccc1F`, the figures for the IC50 result in assay [3] and in assay [2] were “Active” and 10 µM, respectively.
Consider `O=C(Nc1ccc([N+](=O)[O-])cc1)Nc1ccccc1F`, for which the IC50 in assay [2] amounted to 30 µM.
On to `O=C(Nc1ccc([N+](=O)[O-])cc1O)Nc1ccccc1Cl`, for which the IC50 entry in assay [3] is “Active”; in assay [2], 0.6 µM.
With `O=C(Nc1ccc([N+](=O)[O-])cc1O)Nc1ccc(Cl)c(Cl)c1Cl`, the IC50 in assay [2] came to 3 µM.
On to `O=C(Nc1ccc([N+](=O)[O-])cc1O)Nc1cc(Cl)c(Cl)cc1Cl`, for which the IC50 in assay [2] is 3 µM.
Same read-out and setting: as for `O=C(Nc1ccc([N+](=O)[O-])cc1O)Nc1ccc(Cl)cc1Cl`, the figure is 0.3 µM; as for `Cc1ccc(C)c(NC(=O)Nc2ccc([N+](=O)[O-])cc2O)c1`, 10 µM.
Same read-out and setting: the figure for `Cc1ccc(NC(=O)Nc2ccc([N+](=O)[O-])cc2O)cc1C` is 15 µM.
Regarding `COc1ccc(NC(=O)Nc2ccccc2F)c([N+](=O)[O-])c1`, in assay [2], the IC50 is 10 µM.
As for `CCCc1ccccc1NC(=O)Nc1ccc([N+](=O)[O-])cc1O`, the IC50 in assay [2] worked out at 0.1 µM.
On to `CCc1cccc(C)c1NC(=O)Nc1ccc([N+](=O)[O-])cc1O`, for which the IC50 in assay [2] stood at 7 µM.
Regarding `CCc1cccc(C(C)C)c1NC(=O)Nc1ccc([N+](=O)[O-])cc1O`, the IC50 in assay [2] came to 3 µM.
The same measure, in the same setting: the figure for `O=C(Nc1ccc([N+](=O)[O-])cc1O)Nc1ccc(F)c(F)c1F` is 8 µM.
Take `COc1cc([N+](=O)[O-])ccc1NC(=O)Nc1ccccc1F`: the IC50 result in assay [3] is “Active”; in assay [2] it was 5 µM.
For the compound `CCc1cccc(NC(=O)Nc2ccc([N+](=O)[O-])cc2O)c1`, in assay [2], the IC50 amounted to 4 µM.
For `CCc1ccc(NC(=O)Nc2ccc([N+](=O)[O-])cc2O)cc1`, the IC50 in assay [2] came out at 3 µM.
On to `Cc1cccc(C(C)C)c1NC(=O)Nc1ccc([N+](=O)[O-])cc1O`, for which, in assay [2], the IC50 is 5 µM.
The same measure, in the same setting: as for `O=C(Nc1ccc([N+](=O)[O-])cc1O)Nc1ccc(Br)cc1Br`, the figure is 0.8 µM.
Regarding `COc1cc([N+](=O)[O-])ccc1NC(=O)Nc1ccccc1Br`, the IC50 entry in assay [1] is “Not Active”.
Regarding `CC(C)c1cccc(C(C)C)c1NC(=O)Nc1ccc([N+](=O)[O-])cc1O`, the half-inhibitory concentration (IC50) in assay [2] amounted to 8 µM.
As for `O=C(Nc1ccccc1O)Nc1ccccc1Cl`, the IC50 entry in assay [1] is “Not Active”.
Take `Cc1ccccc1NC(=O)Nc1ccc([N+](=O)[O-])cc1O`: the IC50 in assay [2] is 2 µM.
Turning to `O=C(Nc1ccc(Cl)c(Cl)c1)Nc1ccc([N+](=O)[O-])cc1O`, the IC50 in assay [2] was 0.7 µM.
For `O=C(Nc1ccc([N+](=O)[O-])cc1O)Nc1cc(Cl)ccc1Cl`, the IC50 result in assay [3] is “Active”; in assay [2] it was 0.5 µM.
Take `CCc1cccc(C(C)CC)c1NC(=O)Nc1ccc([N+](=O)[O-])cc1O` (stereo not given): the IC50 in assay [4] turned out to be 15 µM.
With `CCC(C)c1ccccc1NC(=O)Nc1ccc([N+](=O)[O-])cc1O` (stereo not given), in assay [4], the IC50 is 1 µM.
Turning to `COc1cc([N+](=O)[O-])ccc1NC(=O)Nc1ccccc1`, in assay [1], the IC50 result is recorded as “Not Active”.
With `O=C(Nc1ccccc1F)Nc1ccc(O)cc1[N+](=O)[O-]`, the IC50 entry in assay [1] is “Not Active”.
Turning to `CCc1ccccc1NC(=O)Nc1ccc([N+](=O)[O-])cc1O`, the IC50 in assay [2] stood at 0.09 µM.
Consider `Cc1cc(C)cc(NC(=O)Nc2ccc([N+](=O)[O-])cc2O)c1`, for which the IC50 in assay [2] was 2 µM.
On to `COc1cc([N+](=O)[O-])ccc1NC(=O)Nc1cccc(F)c1`, for which, in assay [2], the IC50 was found to be 12 µM.
